Results reported in ChEMBL document CHEMBL5357044, “Discovery of a dual-acting inhibitor of interleukin-1β and STATs for the treatment of inflammatory bowel disease” (RSC Med Chem, 2024).
The source made the active and inactive calls. The calls are words filed in the database; no cut-off is given here.

Experiments:
[1] = biological target: NACHT, LRR and PYD domains-containing protein 3 (Mus musculus, UniProt Q8R4B8); test: Inhibition of NLRP3 inflammasome activation in mouse J774.A1 cells assessed as reduction in LPS-stimulated IL-1beta level pretreated for 1 hr followed by nigericin treatment for 1 hr by ELISA; assay type: cell-based
NACHT, LRR and PYD domains-containing protein 3, sequence (Q8R4B8 whole entry, the tested form may be a part): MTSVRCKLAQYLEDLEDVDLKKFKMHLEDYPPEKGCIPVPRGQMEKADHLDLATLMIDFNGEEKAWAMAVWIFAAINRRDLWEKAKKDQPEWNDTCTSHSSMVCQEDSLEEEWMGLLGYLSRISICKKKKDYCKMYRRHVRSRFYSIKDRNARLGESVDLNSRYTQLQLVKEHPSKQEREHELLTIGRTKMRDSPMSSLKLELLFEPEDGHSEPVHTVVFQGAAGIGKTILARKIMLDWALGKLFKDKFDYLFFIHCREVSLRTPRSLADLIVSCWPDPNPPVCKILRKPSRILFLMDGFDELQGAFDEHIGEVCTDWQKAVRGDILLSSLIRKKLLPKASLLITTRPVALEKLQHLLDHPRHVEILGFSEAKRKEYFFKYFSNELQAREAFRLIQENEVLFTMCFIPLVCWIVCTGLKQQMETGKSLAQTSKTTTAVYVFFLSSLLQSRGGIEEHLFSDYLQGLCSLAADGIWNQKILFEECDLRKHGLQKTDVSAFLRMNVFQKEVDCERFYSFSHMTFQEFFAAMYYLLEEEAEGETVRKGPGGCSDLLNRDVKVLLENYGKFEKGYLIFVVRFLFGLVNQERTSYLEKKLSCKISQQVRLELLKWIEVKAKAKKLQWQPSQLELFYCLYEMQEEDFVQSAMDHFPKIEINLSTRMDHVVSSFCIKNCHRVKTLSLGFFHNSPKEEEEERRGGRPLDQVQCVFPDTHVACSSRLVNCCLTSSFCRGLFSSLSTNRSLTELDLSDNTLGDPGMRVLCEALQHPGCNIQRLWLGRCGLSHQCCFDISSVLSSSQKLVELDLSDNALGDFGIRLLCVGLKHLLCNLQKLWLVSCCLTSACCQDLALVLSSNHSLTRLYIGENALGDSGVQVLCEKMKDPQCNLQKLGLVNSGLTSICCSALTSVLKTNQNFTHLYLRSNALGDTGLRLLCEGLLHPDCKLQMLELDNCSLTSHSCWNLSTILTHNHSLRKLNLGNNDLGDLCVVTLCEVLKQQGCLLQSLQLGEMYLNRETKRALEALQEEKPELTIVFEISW
Outline: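 J774A.1 cells (DMEM, 10% FBS) primed with LPS 1 μg mL−1 for 5 h, compound 1 h, then nigericin 10 μM for 1 h. Supernatant IL-1β by ELISA; IC50 from three separate determinations.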

[2] = biological target: NACHT, LRR and PYD domains-containing protein 3 (Mus musculus) (UniProt Q8R4B8); test: Inhibition of NLRP3 inflammasome activation in mouse J774.A1 cells assessed as reduction in mature IL-1beta release at 50 to 200 nM pretreated for 1 hr followed by nigericin treatment for 1 hr by Western blot analysis; assay type: cell-based; settings: dose 50-200 nM, time 2.0 hrs
NACHT, LRR and PYD domains-containing protein 3 (Mus musculus), sequence (Q8R4B8 whole entry, the tested form may be a part): as above
Outline: (§1)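 J774A.1 cells, LPS 1 μg mL−1 for 5 h, compound exposure, nigericin 10 μM 1 h. RIPA lysis with protease inhibitor and BCA quantitation, then SDS-PAGE/PVDF. Blocked 5% milk, primary antibodies overnight at 4 °C, HRP secondaries, ECL detection.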

[3] = biological target: NACHT, LRR and PYD domains-containing protein 3 (Mus musculus) (UniProt Q8R4B8); test: Inhibition of NLRP3 inflammasome activation in mouse J774.A1 cells assessed as reduction in caspase-1 p20 subunits release at 50 to 200 nM pretreated for 1 hr followed by nigericin treatment for 1 hr by Western blot analysis; assay type: cell-based; settings: dose 50-200 nM, time 2.0 hrs; outline: as §1
[4] = biological target: NACHT, LRR and PYD domains-containing protein 3 (Mus musculus) (UniProt Q8R4B8); test: Inhibition of NLRP3 inflammasome activation in mouse J774.A1 cells assessed as reduction in cleaved GSDMD production at 50 to 200 nM pretreated for 1 hr followed by nigericin treatment for 1 hr by Western blot analysis; assay type: cell-based; settings: dose 50-200 nM, time 2.0 hrs; outline: as §1
J774.A1 [5] = test: Inhibition of intracellular ROS generation in mouse J774.A1 cells at 0.125 to 0.5 uM pretreated for 1 hr followed by nigericin treatment for 1 hr by DCFH-DA staining based fluorescence microscopy; assay type: functional, cell-based; settings: dose 0.125-0.5 µM, time 2.0 hrs
Outline: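 J774A.1 cells processed through NLRP3 activation protocol (LPS 1 μg mL−1 5 h, compound, nigericin 10 μM 1 h). Loaded with DCFH-DA 20 μM at 37 °C for 30 min and washed twice with D-PBS. Fluorescence read at Ex/Em 492/520.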

[6] = biological target: NACHT, LRR and PYD domains-containing protein 3 (Mus musculus) (UniProt Q8R4B8); test: Inhibition of NLRP3 inflammasome activation in mouse BMDM cells assessed as reduction in LPS-stimulated IL-1beta level at 50 to 200 nM pretreated for 1 hr followed by nigericin treatment for 30 mins by ELISA; assay type: cell-based; settings: dose 50-200 nM, time 1.5 hrs
Outline: (§2)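 Bone-marrow macrophages in RPMI 1640/10% FBS/M-CSF. LPS priming at 0.5 μg mL−1 for 3 h, compound 1 h. NLRP3 then triggered by nigericin 10 μM for 0.5 h or imiquimod 900 μM for 2 h. Supernatant IL-1β by ELISA.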

[7] = biological target: NACHT, LRR and PYD domains-containing protein 3 (Mus musculus) (UniProt Q8R4B8); test: Inhibition of NLRP3 inflammasome activation in mouse BMDM cells assessed as reduction in LPS-stimulated IL-1beta level at 50 to 200 nM pretreated for 1 hr followed by imiquimod treatment for 2 hrs by ELISA; assay type: cell-based; settings: dose 50-200 nM, time 3.0 hrs; outline: as §2
J774.A1 [8] = test: Inhibition of STAT5 expression in LPS-treated mouse J774.A1 cells assessed as reduction in STAT5 phosphorylation at 50 to 200 nM treated for 1 hr by Western blot analysis; assay type: cell-based; settings: dose 50-200 nM
Outline: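 J774A.1 cells pretreated with LPS and compound, lysed in RIPA. pSTAT1, STAT1, pSTAT3, STAT3, pSTAT5 and STAT5 detected by SDS-PAGE western blot with ECL.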

[9] = Toxicity in mouse assessed as inactive state of animal at 2 mg/kg/day, ip treated for 7 days; assay type: organism-based; settings: in vivo, 168 h, time 7 day
Outline: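 Preliminary tolerability study: mice (n = 2) injected intraperitoneally at 2 mg kg−1 per day for 7 days. General state and activity observed.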

Mus musculus [10] = test: Anti-colitis activity against DSS-induced ulcerative colitis mouse model assessed as increase in body weight at 0.2 to 0.6 mg/kg, ip treated every 72 hrs for 9 days; assay type: functional, organism-based; settings: dose 0.2-0.6 mg/kg, time 9.0 day
Outline: (§3)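 Mice given 2.5% DSS water days 1–7, then water to day 9. Dosing: i.p. 0.2 or 0.6 mg kg−1 in 50% PEG300 on days 2, 5, 8. Body weight and fecal occult blood scored daily. Colon length measured after sacrifice on day 9. Mean ± s.e.m.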

Mus musculus [11] = test: Anti-colitis activity against DSS-induced ulcerative colitis mouse model assessed as increase in colon length at 0.2 to 0.6 mg/kg, ip treated every 72 hrs for 9 days; assay type: functional, organism-based; settings: dose 0.2-0.6 mg/kg, time 9.0 day; outline: as §3
Colon [12] = test: Anti-colitis activity against DSS-induced ulcerative colitis mouse model assessed as decrease in IL-1beta level in colon tissue at 0.2 to 0.6 mg/kg, ip treated every 72 hrs for 9 days by ELISA; assay type: functional, organism-based; settings: dose 0.2-0.6 mg/kg, time 9.0 day
Outline: (§4)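 Colitis induced with 2.5% DSS in drinking water on days 1–7, plain water days 8–9. Compound given i.p. at 0.2 and 0.6 mg kg−1 in 50% PEG300 on days 2, 5 and 8. Mice killed on day 9; colon tissue cytokines measured by ELISA. Mean ± s.e.m.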

Colon [13] = test: Downregulation of IL-6 level in colon tissue of DSS-induced ulcerative colitis mouse model at 0.2 to 0.6 mg/kg, ip treated every 72 hrs for 9 days by ELISA; assay type: functional, organism-based; settings: dose 0.2-0.6 mg/kg, time 9.0 day; outline: as §4
Colon [14] = test: Anti-colitis activity against DSS-induced ulcerative colitis mouse model assessed as increase in goblet cells in colon tissue at 0.2 to 0.6 mg/kg, ip treated every 72 hrs for 9 days by H and E staining based analysis; assay type: functional, organism-based; settings: dose 0.2-0.6 mg/kg, time 9.0 day
Outline: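 Colons were taken on day 9 from 2.5% DSS-fed mice (DSS days 1–7). Dosing was i.p. 0.2 or 0.6 mg kg−1 in 50% PEG300 on days 2, 5, 8. H&E-stained sections imaged at ×20 and scored for inflammatory infiltration, goblet cell depletion and crypt loss.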

Intestine = test: Anti-colitis activity against DSS-induced ulcerative colitis mouse model assessed as decrease in caspase-1 level in intestinal tissue at 0.2 to 0.6 mg/kg, ip treated every 72 hrs for 9 days by Western blot analysis; assay type: functional, organism-based; settings: dose 0.2-0.6 mg/kg, time 9.0 day
Outline: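 DSS model (2.5% in drinking water days 1–7, water days 8–9). Dosing was i.p. at 0.2 and 0.6 mg kg−1 in 50% PEG300 on days 2, 5, 8. Intestinal tissue taken at sacrifice on day 9. Lysed in RIPA with protease inhibitor and BCA-quantified, then run on SDS-PAGE/PVDF and probed for STAT1, STAT3, STAT5 and caspase-1. ECL detection.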

## Cc1cc(/C=C/C(=O)c2ccc(C(=O)N[C@@H](Cc3ccccc3)C(=O)N[C@@H](CC(C)C)B(O)O)cc2)cc(C)c1O
[1]
  IC50: 0.13 µM
[2]
  inhibition: Active
[3]
  inhibition: Active
[4]
  inhibition: Active
J774.A1 [5]
  inhibition: inactive
[6]
  inhibition: Active
[7]
  inhibition: Active
J774.A1 [8]
  inhibition: Active
[9]
  Activity: Toxic
Mus musculus [10]
  Activity: Active
Mus musculus [11]
  Activity: Active
Colon [12]
  Activity: Active
Colon [13]
  Activity: inactive
Colon [14]
  Activity: Active
Intestine
  Activity: Active
